A short description of data set [1]: Cytotoxicity against human HuH6 cells. Type of data set: cell-based. The essentials:
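Huh-6 replicon cells were seeded at 15 000/well, handled as for Huh-9-13 (2% FCS DMEM, 3-fold serial dilutions without G418), and incubated 3 days at 37 °C. CC₅₀ is the µM concentration inhibiting Huh cell proliferation by 50%, given as mean ± SE (n ≥ 3).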

Data set [2] concerns Hepatitis C virus. Kind of data set: Antiviral activity against HCV in human HuH5.2 cells assessed as inhibition of replicon replication. Type of data set: functional, organism-based, Hepacivirus hominis. To be noted: Huh-5-2. The essentials: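 Huh-5-2 replicon cells seeded 5000/well in DMEM with 2% FCS and 250 µg/mL G418. After 24 h at 37 °C, 3-fold serial dilutions given in DMEM without G418. Incubated 4 days at 37 °C. Replicon read as luciferase activity (Steady-Glo). EC50 is 50% inhibition of replication; mean ± SE, n ≥ 3.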
In general terms: A replicon is a self-replicating genome or part of one, used to study replication in cells.

A short description of data set [3]: Cytotoxicity against human HuH5.2 cells. The class given is cell-based, Huh-5-2. The essentials:
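Huh-5-2 replicon cells were seeded at 5000/well in DMEM with 2% FCS and 250 µg/mL G418 and kept 24 h at 37 °C (5% CO₂). They were then exposed to 3-fold serial dilutions in medium without G418 for 4 days at 37 °C. CC₅₀ is the µM concentration inhibiting Huh cell proliferation by 50%, given as mean ± SE (n ≥ 3).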

The subject of data set [4] is Hepatitis C virus. Kind of data set: Antiviral activity against HCV in human Huh9.13 cells assessed as inhibition of replicon replication. The class given is functional, organism-based, Hepacivirus hominis. The essentials:
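Huh-9-13 replicon cells seeded 5000/well in DMEM with 2% FCS and 1000 µg/mL G418. After 24 h at 37 °C, 3-fold serial dilutions given without G418 for 4 days. Cells washed and lysed, replicon RNA quantified by real-time PCR. EC50 is 50% drop in HCV RNA versus untreated control; mean ± SE, n ≥ 3.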

Data set [5] can be described thus: Cytotoxicity against human Huh-9-13 cells. The class given is cell-based. A digest of the protocol: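 Huh-9-13 replicon cells were seeded at 5000/well in DMEM with 2% FCS and 1000 µg/mL G418 and incubated 24 h at 37 °C. They then received 3-fold serial compound dilutions in G418-free medium for 4 days at 37 °C. CC₅₀ is the µM concentration inhibiting Huh cell proliferation by 50%, given as mean ± SE (n ≥ 3).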

The subject of data set [6] is Hepatitis C virus. Kind of data set: Antiviral activity against HCV in human HuH6 cells assessed as inhibition of replicon replication. To be noted: HuH-6. The class given is functional, organism-based, Hepacivirus hominis. The essentials: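 Huh-6 replicon cells seeded 15 000/well and treated with serial compound dilutions as for Huh-9-13. Incubated 3 days at 37 °C, then lysed in cells-to-cDNA buffer. Replicon RNA quantified by real-time PCR. EC50 is 50% drop in HCV RNA versus untreated control; mean ± SE, n ≥ 3.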

In data set [7] the test system is MIA PaCa-2. The experiment in a line: Cell clycle arrest in human MIAPaCa2 cells assessed as increase in sub-G1/G0 fraction after 48 hrs by flow cytometry analysis. The class given is functional. The essentials: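 MiaPaCa-2 cells seeded at 10⁶ per 10 cm dish and left overnight. Treated 48 h, untreated as negative control. Cells trypsinised, fixed overnight in cold 70% ethanol at 4 °C, treated with RNase (500 µg/mL) and stained with propidium iodide (50 µg/mL). Sub-G1/G0 ratio read by flow cytometry on 10⁶ cells. Run in triplicate.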
In general terms: In flow cytometry, cells or beads pass a laser one at a time.

In data set [8] the test system is MIA PaCa-2. The experiment in a line: Antiproliferative activity against human MIAPaCa2 cells after 2 days by MTT assay. The class given is functional. The essentials:
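MiaPaCa-2 cells in DMEM with 10% FBS, seeded 15 000/well and left to attach overnight. Medium then replaced with compound at different concentrations, untreated medium as control. Incubated 48 h at 37 °C, 5% CO2. Viable cells read by MTT colorimetric assay.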

Data set [9] relates to MIA PaCa-2. Kind of data set: Antitumor activity against human MIAPaCa2 cells transfected mouse assessed as reduction of tumor volume at 150 mg/kg, ip administered every 3 days for 4 weeks measured after 2 weeks. The class given is functional. Further details: scale not given: the % may be the effect or the level left. Particulars: route intraperitoneal. The essentials:
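Male nude mice, 6 weeks old, inoculated subcutaneously with about 1 × 10⁷ MiaPaCa-2 cells plus 0.1 mL Matrigel. At 100 mm³ tumours, mice randomised; untreated mice served as control; five per group. Tumour volume measured weekly as length × width × depth × 0.5236. Mean ± SE, Student's t test.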

Data set [10] has as its system MIA PaCa-2. Kind of data set: Induction of apoptosis in human MIAPaCa2 cells assessed as increase in caspase 3/7 activation after 48 hrs. The class given is functional. A digest of the protocol: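 MiaPaCa-2 cells seeded 15 000/well; 24 h later treated 48 h. Caspase-3/7 measured by cleavage of fluorogenic Z-DEVD-R110 substrate (Apo-ONE reagent). Reagent incubated 30 min at room temperature, then fluorescence read. Triplicate; mean ± SE, n = 3.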

Data set [11] relates to MIA PaCa-2. Kind of data set: Induction of apoptosis in human MIAPaCa2 cells assessed as increase in DNA/histone nucleosome release into cytoplasm after 48 hrs by ELISA. The class given is functional. The essentials:
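MiaPaCa-2 cells seeded 15 000/well for 24 h, then treated 48 h, untreated as control. Lysate supernatant captured on streptavidin plate with biotin anti-histone and peroxidase anti-DNA antibodies, 2 h at room temperature. After washing, peroxidase substrate added for 20 min, read at 405/490 nm. Result given as fold absorbance over control. Triplicate.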
A general note: In an ELISA, binding on a coated surface is turned into a signal by an enzyme label.

Data set [12] concerns MIA PaCa-2. The experiment in a line: Antiproliferative activity against human MIAPaCa2 cells by MTT assay. The class given is functional, cell-based. The essentials: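 MiaPaCa-2 pancreatic cancer cells in DMEM with 10% FBS, seeded at 15 000/well and allowed to attach overnight. Medium was then replaced with fresh medium containing compound, or medium alone as control. Cells were incubated for 48 h at 37 °C with 5% CO₂, and viable cells were counted by MTT colorimetric assay.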

pEC50: −log10 of the molar value. The source made the active and inactive calls. No cut-off for these calls is given here. Some results are limits rather than exact numbers.

The term CC50 denotes the concentration at which the toxic effect on the cells reaches its halfway point. The pEC50 is the negative decadic logarithm of the EC50, by convention in mol/L. As to `NC(=O)c1nc(C#Cc2ccccc2)n(COCCO)n1`, the CC50 in data set [1], in data set [3] and in data set [5] was greater than 170 µM in each case. For the same molecule, the pEC50 was 4.20 in data set [2], less than 3.79 in data set [4] and 3.95 in data set [6].
For `COC(=O)c1nc(C#CC2(O)CCCC2)n([C@@H]2O[C@H](COC(C)=O)[C@@H](OC(C)=O)[C@H]2OC(C)=O)n1`, the 50% cytotoxic concentration (CC50) in data set [1], in data set [3] and in data set [5] was greater than 105 µM throughout. The negative logarithm of the EC50 (pEC50) is 4.28 in data set [2], 4.27 in [4] and 4.60 in data set [6].
Turning to `NC(=O)c1nc(C#Cc2ccc(F)cc2)n(COCCO)n1`, the CC50 in data set [1] was 132 µM; in data set [3], greater than 160 µM; in data set [5], greater than 160 µM. Moreover, the results for the pEC50 in data set [2], in [4] and in [6] were 4.14, 3.90 and 4.02, respectively.
With `COC(=O)c1nc(C#Cc2ccc(C(F)(F)F)cc2)n([C@@H]2O[C@H](COC(C)=O)[C@@H](OC(C)=O)[C@H]2OC(C)=O)n1`, the “fold change (FC)” value in data set [7] is 3; in [10] it was 6.8; in data set [11], 3. Also, in data set [8], the “inhibition (INH)” value was determined as 59%. Also, in data set [9], the Activity came to 60%.
Turning to `NC(=O)c1ncn([C@@H]2O[C@H](CO)[C@@H](O)[C@H]2O)n1` [RIBAVIRIN], the values for the CC50 in data set [1] and in data set [5] were greater than 100 µM and 229 µM, respectively. In addition, the figures for the negative-log EC50 (pEC50) in data set [2], in data set [4] and in data set [6] were 4.54, 4.08 and 4.48, respectively.
For the molecule `NC(=O)c1nc(C#Cc2ccc(C(F)(F)F)cc2)n(COCCO)n1`, the results for the CC50 in [1] and in data set [5] were 87.5 µM and 79 µM, respectively. For the same molecule, the figures for the pEC50 in [2], in data set [4] and in data set [6] were 4.85, 4.44 and 4.29, respectively. Besides, the result in [12] was inactive.
With `NC(=O)c1nc(C#Cc2ccc(C(F)(F)F)cc2)n([C@@H]2O[C@H](CO)[C@@H](O)[C@H]2O)n1`, the CC50 in [1] is greater than 120 µM; in data set [3], 82.5 µM; in data set [5] it was greater than 120 µM. Also, the figures for the pEC50 in data set [2], in data set [4] and in [6] were 4.75, 4.71 and 4.36, respectively.
Regarding `Nc1ccn([C@@H]2O[C@H](CO)[C@@H](O)C2(F)F)c(=O)n1` [GEMCITABINE], the “inhibition (INH)” value in data set [8] is reported as 29%. Further, the “fold change (FC)” value in data set [10] stood at 2.

Source of the values: ChEMBL document CHEMBL1140901, “Discovery of novel arylethynyltriazole ribonucleosides with selective and effective antiviral and antiproliferative activity” (J Med Chem, 2009).
